Measurements gathered from unrelated publications.
Cell line: A549
Read-out: cell growth or viability

| SMILES | assay | setting | IC50 [µM] |
| --- | --- | --- | --- |
| O=C(N/N=C1\C(=O)N(c2ccccc2)c2ccccc21)c1cc2ccccc2[nH]1 | – | – | 2.41 |
| CCC(=O)Nc1cc(Nc2nc(N3CCc4sccc4C3)c3cccnc3n2)c(OC)cc1N(C)C | MTT | – | > 50 |
| Cc1ccc(-c2csc(Nc3ccc4c(O)ncnc4c3)n2)cc1 | MTT | – | 27 |
| O=C([O-])c1ccc(-n2nc(-c3ccccc3O)nc2-c2ccccc2[O-])cc1.O=C([O-])c1ccc(-n2nc(-c3ccccc3O)nc2-c2ccccc2[O-])cc1.[Ti+4] | MTT | 72 h | 20 |
| CN1CCN(CCn2cccc2/C=N/NC(=O)Nc2cc3c(Nc4ccc(F)c(Cl)c4)ncnc3cc2O[C@H]2CCOC2)CC1 | MTT | 72 h | 3.02 |
| Cc1c(OCC(F)(F)F)ccnc1COc1ccc(NC(=O)Nc2ccc(Cl)c(C(F)(F)F)c2)cc1 | MTT | 72 h | 4.35 |
| CCC(=O)Nc1cc(Nc2nc(N3CCc4sccc4C3)c3cccnc3n2)c(OC)cc1N1CCOCC1 | MTT | – | > 50 |
| CS(=O)(=O)c1ccc(-n2cc(/C=N/N=c3\[nH]c(-c4ccc(Br)cc4)cs3)c(-c3ccc(Br)cc3)n2)cc1 | MTT | 48 h | 9.41 |
| CCCCNC(=O)NNC(=O)c1cccc(Nc2nccc(-c3ccncc3)n2)c1 | MTT | 24 h | 30.6 |
| CC(C)=CCC[C@](C)(O)[C@H]1CC[C@]2(C)[C@@H]1[C@H](O)C[C@@H]1[C@@]3(C)CC[C@H](O[C@@H]4O[C@H](CO)[C@@H](O)[C@H](O)[C@H]4O[C@@H]4O[C@H](CO)[C@@H](O)[C@H](O)[C@H]4O)C(C)(C)[C@@H]3CC[C@]12C | MTT | 72 h | > 100 |
| Cc1ccc(C)n1-c1ccc(-c2nnc(-c3ccccc3Cl)[nH]2)cc1 | MTT | 72 h | 228 |
| COc1cc2ncnc(Nc3ccc(F)c(Cl)c3)c2cc1NC(=O)N/N=C/c1cccn1CCN1CCCC1 | MTT | 72 h | 0.35 |
| COc1ccccc1/C=C/CNCC(O)COc1ccc2[nH]ccc2c1 (stereo not shown) | CCK-8 | 72 h | 25.4 |
| O=c1[nH]cc(S(=O)(=O)Nc2cccc(-c3nnc(-c4cccc(Cl)c4)o3)c2)c(=O)[nH]1 | MTT | 24 h | 0.78 |
| CCOc1ccc(/C=C2\SC(=S)N(CC(=O)Nc3ccccc3)C2=O)cc1 | MTT | – | 10.3 |
| COC1=C2C[C@@H](C)C[C@H](OC)[C@H](O)[C@@H](C)/C=C(\C)[C@H](OC(N)=O)[C@@H](OC)/C=C\C=C(/C)C(=O)NC(=CC1=O)C2=O | SRB | 72 h | 0.3 |
| O=C(NC(=S)N1CCCC1)c1ccc2ccccc2c1 | – | 48 h | 4.22 |
| CCC(=O)Nc1cc(Nc2nc(N3CCc4sccc4C3)c3cccnc3n2)c(OC)cc1N1CCN(CC)CC1 | MTT | – | 21.9 |
| O=C(NC(=S)NCCNC(=S)NC(=O)c1ccc2ccccc2c1)c1ccc2ccccc2c1 | – | 48 h | 2.73 |
| COCCCOc1ccnc(COc2ccc(NC(=O)Nc3ccc(Cl)cc3)cc2)c1C | MTT | 72 h | 10.2 |
| COc1ccccc1OCCNC(=O)COc1cccc2[nH]c3ccccc3c12 | CCK-8 | 72 h | > 100 |
| CC1=C(O)C(=O)C=C2C1=CC=C1[C@@]2(C)CC[C@@]2(C)[C@@H]3C[C@](C)(C(=O)OCCO)CC[C@]3(C)CC[C@]12C | MTT | 48 h | 3.19 |
